Measurements published in PMC7953430 (Chemical Science, 2020).
Values joined by “and” are separate entries in the source; they are usually repeats but may differ in a detail not shown here. Equal values may be shown once. Read-outs that look alike come from different tables or passages of the source.

Columns and labels:
[1] = Solubility in high ionic strength solvents; assay type: physicochemical; settings: DPBS, media
[2] = test system: SK-MEL-28 human skin melanoma cells; assay: Resazurin; assay type: cell-based
[3] = aerated MeCN; cited from earlier work
[4] = Singlet oxygen sensitization quantum yield; assay type: physicochemical; settings: PF6 salts; for ΦΔ singlet oxygen quantum yield: air-saturated MeCN, excitation wavelength in brackets; for 1O2 quantum yield ΦΔ: MeCN
Procedure, shortened: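 ΦΔ was measured from ¹O₂ emission near 1276 nm, relative to [Ru(bpy)₃](PF₆)₂ (ΦΔ = 0.56 in aerated MeCN). Samples were 5–20 μM PF₆⁻ salts in air-bubbled, CaH₂-distilled MeCN. Excitation was at the longest wavelength maximising 1268 nm emission. Absorbance and refractive index corrections were applied, in triplicate.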

SK-MEL-28 cells [5] = assay: Resazurin; assay type: cell-based, human
Procedure, shortened: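 SK-MEL-28 cells were equilibrated at 1% O₂ for 2–3 h before dosing and kept hypoxic for at least 16 h. During illumination plates were sealed with qPCR films (about 20 °C, ≤1.5 h). Light was cool white (400–700 nm), green (523 nm) or red (633 nm) at 20 mW cm⁻² to 100 J cm⁻². Cells recovered in normoxia before the resazurin read. PI was dark EC50/light EC50.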

female C57BL/6J mice = assay: Maximum tolerated dose in mice; assay type: in vivo; settings: ip doses above 100 mg kg^–1 (100, 125, 200); behaviour resolved after 2 h
[6] = test system: B16-F10 murine melanotic melanoma cells; assay: External validation; assay type: cell-based
Procedure, shortened: (§1)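 SK-MEL-28 and B16-F10 cells (B16-F10 grown in DMEM) in log phase were seeded and dosed with 1 nM–300 μM test compound diluted in DPBS (<1.2% v/v DMSO). Plates were irradiated 15–22 h after dosing with broadband projector visible light or a red 630 nm LED panel (33–40 mW cm⁻², 100 J cm⁻²). Resazurin was read at 48 h (530/620 nm). PI was dark EC50/light EC50.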

[7] = test system: SK-MEL-28 human amelanotic melanoma cells; assay: External validation; assay type: cell-based; settings: SK-MEL-28, external validation
Procedure, shortened: as §1

SK-MEL-28 cells [8] = assay: Os-4T interassay repeats, resazurin, normoxia; assay type: cell-based, human
SK-MEL-28 cells [9] = assay: Sulforhodamine B; assay type: cell-based, human; settings: SRB, hypoxia, across light treatments
SK-MEL-28 cells [10] = assay: NIR 753 nm photocytotoxicity on Modulight ML8500; assay type: cell-based, human; settings: 10 μM, 300 mW cm^–2, 200*2 (≥400) J cm^–2, resazurin
Procedure, shortened: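 SK-MEL-28 wells were illuminated one by one with a 753 nm laser at a constant 300 mW cm⁻² over 0–400 J cm⁻², at 37 °C and 5% CO₂. Viability was read by resazurin relative to dark wells, in triplicate.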

SK-MEL-28 cells [11] = assay: NIR 733 nm photocytotoxicity, normoxia; assay type: cell-based, human; settings: read-out: EC50 with 733 nm light, 100 J cm^–2, 5 mW cm^–2
Procedure, shortened: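 Normoxic SK-MEL-28 monolayers in 384-well plates were illuminated with a 733 nm laser through a frontal diffuser (5 mW cm⁻², 100 J cm⁻²), with sham-treated dark controls. Viability was read by resazurin and EC50 was taken from the dose–response curve.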

SK-MEL-28 cells [12] = assay: Os-4T interassay repeats, resazurin, hypoxia; assay type: cell-based, human
Procedure, shortened: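 Hypoxic (1% O₂) SK-MEL-28 phototoxicity was read by resazurin across repeats under three light conditions. Repeat 0 was run in 96-well plates; repeats 1–5 were run within a month in 384-well plates. Plate maps, pipette tips and seed stock (repeats 4–5) were varied, and overhead lights were off in repeat 5. Cells were at passages 10–15, with three replicates per repeat.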

[13] = read-out: EC50 ± SEM Dark, normoxia 18.5–21% O2, no light
[14] = read-out: visible EC50, normoxia, visible light 100 J cm^–2

[Cl-].[Cl-].[Os+2].c1cnc2c(c1)ccc1cccnc12.c1cnc2c(c1)ccc1cccnc12.c1cnc2c(c1)ccc1cccnc12 [[Os(phen)3]Cl2, reference compound]
solubility in high ionic strength solvents [1]: > 300 µM
PI regardless of wavelength ([2]; normoxia, visible, green or red): 2–4
EC50 [2, 13]: 158000 nM

F[P-](F)(F)(F)(F)F.F[P-](F)(F)(F)(F)F.[Ru+2].c1ccc(-c2ccccn2)nc1.c1ccc(-c2ccccn2)nc1.c1ccc(-c2ccccn2)nc1 [[Ru(bpy)3](PF6)2]
ΦΔ singlet oxygen quantum yield (standard) [3]: 0.56

[Os(phen)2(IP)]^2+ [Os-0T]
ΦΔ singlet oxygen quantum yield [4]: 0.43 [473]

[Os(phen)2(IP-1T)]^2+ [Os-1T]
ΦΔ singlet oxygen quantum yield [4]: 0.42 [473]

[Os(phen)2(IP-2T)]^2+ [Os-2T]
ΦΔ singlet oxygen quantum yield [4]: 0.49 [472]
EC50 [2, 13]: 35700 nM

[Os(phen)2(IP-3T)]^2+ [Os-3T]
1O2 quantum yield ΦΔ [4]: 51%
ΦΔ singlet oxygen quantum yield [4]: 0.51 [525]
PI Green ([2]; normoxia, dark EC50/green 523 nm EC50): 103
PI Visible (phototherapeutic index) ([2]; normoxia, dark EC50/visible EC50): 369
EC50 [2, 14]: 153 nM

[Os(phen)2(IP-4T)]^2+ [Os-4T]
PI Green (SK-MEL-28 cells [5]; hypoxia 1% O2, dark EC50/green EC50): 91 and > 90
PI Visible (SK-MEL-28 cells [5]; hypoxia 1% O2, dark EC50/visible EC50): > 90
EC50 (SK-MEL-28 cells [5]; read-out: light EC50 values in hypoxia, hypoxia 1% O2, across visible, green, red light): 651 to 835 nM
1O2 quantum yield ΦΔ [4]: 95%
ΦΔ singlet oxygen quantum yield [4]: 0.95 [525]
observed clinical toxicity (female C57BL/6J mice): mild toxicity
PI Visible ([6]; B16-F10, dark EC50/visible EC50): > 20 000 and > 10^4
EC50 ([6]; read-out: visible EC50, B16-F10, external validation): 15 nM
EC50 ([7]; read-out: red EC50): 9.44 nM
EC50 ([7]; read-out: visible EC50): 2.91 nM
EC50 (SK-MEL-28 cells [8]; read-out: EC50 range over repeats, green, normoxia): 1.16 to 25.4 nM
EC50 (SK-MEL-28 cells [8]; read-out: EC50 range over repeats, red, normoxia): 10 to 46.2 nM
EC50 (SK-MEL-28 cells [8]; read-out: EC50 range over repeats, visible, normoxia): 0.0178 to 8.91 nM
EC50 (SK-MEL-28 cells [8]; read-out: average dark EC50 across repeats, either oxygen condition (normoxia and hypoxia), <7% variation): 62800 nM
EC50 (SK-MEL-28 cells [8]; read-out: average normoxic EC50, green, normoxia, repeats): 11.7 nM
EC50 (SK-MEL-28 cells [8]; read-out: average normoxic EC50, red, normoxia, repeats): 30.8 nM
EC50 (SK-MEL-28 cells [8]; read-out: average normoxic EC50, visible, normoxia, repeats): 1.62 nM
total growth inhibition (TGI), light-treated samples (SK-MEL-28 cells [9]): 140 to 170 nM
reduction of relative cell viability compared to dark (SK-MEL-28 cells [10]): 14%
EC50 (SK-MEL-28 cells [11]): 803 nM
EC50 ([2]; read-out: EC50 with green light, normoxia, green 523 nm, 100 J cm^–2): 1 nM
EC50 ([2]; read-out: EC50 with red light, normoxia, red 633 nm, 100 J cm^–2): 10 nM
EC50 [2, 13]: 65100 nM
EC50 [2, 14]: 0.018 nM
PI range across repeats and three light conditions (SK-MEL-28 cells [12]; hypoxia 1% O2): 32 to 167
average hypoxic PI across the three light conditions (SK-MEL-28 cells [12]; hypoxia 1% O2, repeat 3 excluded): 90
